The array DNA melting data of Ke et al. (doi:10.1101/2024.01.08.574731)

How the values were obtained:
[1] = melting temperature; fluorescence melt of hairpins on a sequencing array, two-state fit, raised by 9.35 °C to match UV melts; conditions: sodium 0.088 M
Outline: (§1)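 To match UV melts, fitted temperatures were raised by 9.35 °C. These fits were bootstrapped two-state models that gave melting temperature and folding enthalpy, combined by inverse variance over four replicates. The input was normalised Cy3 fluorescence of library hairpins with annealed Cy3 and quencher oligos on a sequenced MiSeq flow cell, imaged in 50 mM Na-HEPES pH 8.0, 25 mM NaCl in 2.5 °C steps up to 60 °C.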

[2] = folding enthalpy; higher = less favourable; fluorescence melt of hairpins on a sequencing array, two-state fit; conditions: sodium 0.088 M
Outline: as §1

| Sequence | Tm [1] [°C] | folding enthalpy [2] [kcal/mol] |
| --- | --- | --- |
| CGCCCGGAAACGGGAGCG ((((((....)))..))) | 55.3 | -15.3 |
| GTATGACCGAAAGGTTAC (((..(((....)))))) | 30.5 | -10.3 |
| GCCGGCGAAAGCCCGGGC ((((((....)))..))) | 62.1 | -17.6 |
| AGGTAGAAATACCT (((((....))))) | 33.5 | -14.5 |
| GGATGCGAAAGCAATTCC ((((((....)))..))) | 36.7 | -16.1 |
| GCAATCGGAAACGATCAC (..((((....))))..) | 25.1 | -12 |
| GTAAGGGGAAACCCTTAC (((((((....))))))) | 54.8 | -42.4 |
| GCCGGACCGAAAGGTGGC (((..(((....)))))) | 53.4 | -26.9 |
| GATCTCGACTGAGATC ((((((....)))))) | 55.8 | -45.9 |
| CGCCCGGAAACGGCCGCG ((((((....)))..))) | 43.8 | -19.6 |
| GGGGTGGGAAACCGCTCC ((.(.((....)).).)) | 47.7 | -21.9 |
| GCGGGAGACCGC ((((....)))) | 66.3 | -14.4 |
| GATCTTCCGCAAGATC ((((((....)))))) | 42.5 | -35.4 |
| CGCGGAGCGGTCCGCG ((((((....)))))) | 50.5 | -15.8 |
| GCTCGGCGAAAGCCAGGC ((..(((....)))..)) | 58.8 | -12.6 |
| GGTATAGGAAACCATACC (((((.(....).))))) | 36.7 | -23.1 |
| GATCCCCCGAAAGGGATC (((..(((....)))))) | 52.4 | -30.7 |
| GCTGGAGGAAACTCTAGC (((.(((....))).))) | 48.4 | -40.4 |
| GCCCAGGGAAACCCGAGC ((.(.((....)).).)) | 28.3 | -6.87 |
| GATCGCCTTTGCGATC ((((((....)))))) | 67.8 | -38.6 |
| GCTGTTGGAAACAACAGC (((((((....))))))) | 67.1 | -44.5 |
| GCCGGTCGAAAGACGGGC (((.(((....))).))) | 63.9 | -39.9 |
| GACATGGGAAACCACGTC (((.(((....))).))) | 38.8 | -26.7 |

| Sequence | Tm [1] [°C] | folding enthalpy [2] [kcal/mol] |
| --- | --- | --- |
| GCCTGAGGAAACTTAGGC ((((.((....)).)))) | 48.8 | -31.2 |
| GGTACCCGAAAGGGACC (((.(((....)))))) | 54.5 | -25.9 |
| GATCAATTCTTGATC ((((((...)))))) | 44.8 | -29.1 |
| GATCATATGCATGATC ((((((....)))))) | 48.2 | -40.4 |
| GCTGCCGAAAGGCTTAGC ((((((....)))..))) | 45.2 | -16.1 |
| GCGATGGCGAAAGCCCGC (((..(((....)))))) | 56.5 | -18.4 |
| GCAATTCGAAAGAAGTGC (((.(((....))).))) | 52.4 | -34.6 |
| GGCTACGAAAGTAGGCC ((((((....))).))) | 57.6 | -17.3 |
| GATCGCGATTGCGATC ((((((....)))))) | 68.7 | -34.2 |
| GCGAAACGAAAGTTGCGC (((.(((....))).))) | 65.7 | -35.8 |
| GATTTTGGAAACAAAACC (.(((((....))))).) | 29.6 | -24.9 |
| GTGAAGGGAAACCCTCAC ((((.((....)).)))) | 43.3 | -26.9 |
| GGTCGACGAAAGTCAACC (((.(((....))).))) | 49.9 | -32.2 |
| GGCTGCGGAAACGTGGCC (((..((....))..))) | 56.5 | -45.6 |
| GTCGCGGCGAAAGCCGAC (((..(((....)))))) | 42.2 | -7.7 |
| CGGACGGAAACGTTACCG ((((((....)))..))) | 36.3 | -20.6 |
| GTGCGTGGAAACACACAC (((.(((....))).))) | 48.6 | -37.9 |
| GTTGCCGAAAGGCGAAC ((((((....))).))) | 50.3 | -13.8 |
| GGAAGGGGAAACCCTCCC ((.((((....)))).)) | 41.1 | -21 |
| GATCAACGGGTTGATC ((((((....)))))) | 56.8 | -36.7 |
| GTCTCACCGAAAGGTGAC (((..(((....)))))) | 36.1 | -7.93 |
| GCCTAGCGAAAGCACGGC (((..((....))..))) | 54.9 | -20.3 |
| GATCTGAACGCAGATC ((((((....)))))) | 46.3 | -26.1 |

| Sequence | Tm [1] [°C] | folding enthalpy [2] [kcal/mol] |
| --- | --- | --- |
| GTGTATCGAAAGATGCAC (((.(((....))).))) | 53.6 | -41.9 |
| GGTTTGGGAAACCGAATC (.((.((....)).)).) | 35.3 | -20.2 |
| GACCACGAAAGTGCTGTC ((((((....)))..))) | 34 | -17.2 |
| GTCGATGGAAACATCAAC ((.((((....)))).)) | 34.7 | -17.6 |
| GCGGAAGGCCGC ((((....)))) | 53.1 | -21.7 |
| GGTGCGACGAAAGTCACC (((..(((....)))))) | 42.5 | -16.5 |
| GATCAATACTTTGATC ((((((....)))))) | 48.1 | -39.6 |
| GTTATCGAAAGATACAAC ((((((....)))..))) | 23.5 | -9.31 |
| GTCGCCGGAAACAGCGAC (((((.(....).))))) | 54.9 | -44.9 |
| GTTATGGAAACATAAC ((((((....)))))) | 47.5 | -30.3 |
| GATCACCCTGGTGATC ((((((....)))))) | 64.1 | -41.1 |
| TGCTTGAAAAAGCA (((((....))))) | 47.9 | -8.9 |
| GATCTTCAAAAGATC ((((((...)))))) | 41 | -19.2 |
| GCGGCGCGAAAGCGTAGC ((..(((....)))..)) | 65.8 | -26.1 |
| GATCCAGGCTGGATC ((((((...)))))) | 53 | -46.7 |
| GAATGCGAAAGCATGTTC ((((((....)))..))) | 42.6 | -11.2 |
| GCGCAGCGAAAGCTACGC (((.(((....))).))) | 53.5 | -35 |
| GGGTGCGGAAACGTACCC ((((.((....)).)))) | 61.2 | -41.5 |
| GTGGAAGGAAACCTCCAC (((((.(....).))))) | 44.1 | -34 |
| GATCGGGACGCCGATC ((((((....)))))) | 59.5 | -36.6 |
| CGCGGAAGGGTCCGCG ((((((....)))))) | 69.3 | -29.1 |
| GCATGCGAAAGCAGTGC ((((((....))).))) | 54.6 | -27 |
| CGACCGGAAACGGTATCG ((((((....)))..))) | 33.6 | -13.6 |
